According to ChEMBL document CHEMBL1133010, “Structure-function studies of polymyxin B nonapeptide: implications to sensitization of gram-negative bacteria” (J Med Chem, 2000):

What was measured:
Format in all cases: functional
Escherichia coli [1] = experiment: Inhibitory concentration required to displace dansyl-PMBN (0.55 uM) from maximal specific binding to Escherichia coli LPS; conditions: Escherichia coli
In short: (§1)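 Fluorescence displacement assay. E. coli LPS (3 µg/mL, ~2 × 10^-7 M) in 5 mM HEPES pH 7.2 was pre-equilibrated with dansyl-PMBN (0.55 µM). Peptide was added stepwise at 5-min intervals from 1 × 10^-5 to 1 × 10^-3 M stocks. Fluorescence read at excitation 340 nm and emission 485 nm after each addition. Percent inhibition was plotted against concentration to give maximal and 50% displacement. 2-3 repeats.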

Klebsiella pneumoniae = experiment: Relative sensitizing activity against Klebsiella pneumoniae was determined as a percent of pPMBN (50 ug/mL) as a control
In short: (§2)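 Clinical isolates at 1 × 10^5 CFU per well, in ISB with a 2-fold serial dilution (1000-0.5 µg/mL) of novobiocin. Peptide added at 50 µg/mL final. Incubated 20 h at 37 °C and read by visible growth. Sensitizing activity is the fold drop in novobiocin MIC with versus without peptide, expressed as percent of that given by 50 µg/mL pPMBN.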

Escherichia coli [2] = experiment: Relative sensitizing activity against Escherichia coli was determined as a percent of pPMBN (50 ug/mL) as a control; in short: as §2
Escherichia coli [3] = experiment: Maximal displacement of dansyl-PMBN from Escherichia coli LPS; in short: as §1

Compound	Activity (Klebsiella pneumoniae) [%]	Activity (Escherichia coli [2]) [%]	Imax (Escherichia coli [3]) [%]	other results
CC(C)C[C@@H]1NC(=O)[C@@H](Cc2ccccc2)NC(=O)[C@H](CCCCN)NC(=O)[C@@H](NC(=O)[C@H](CCCCN)NC(=O)[C@@H](N)[C@@H](C)O)CCNC(=O)[C@H]([C@@H](C)O)NC(=O)[C@H](CCCCN)NC(=O)[C@H](CCCCN)NC1=O [listing 1 of 2 here]	–	–	–	IC50 (Escherichia coli [1]): 30 µM
CC(C)C[C@@H]1NC(=O)[C@@H](Cc2ccccc2)NC(=O)[C@H](CCN)NC(=O)[C@@H](NC(=O)[C@H](CCN)NC(=O)[C@@H](N)[C@@H](C)O)CCNC(=O)[C@H]([C@@H](C)O)NC(=O)[C@H](CCCCN)NC(=O)[C@H](CCCCN)NC1=O [listing 1 of 2 here]	26	40	–	–
CC(C)C[C@@H]1NC(=O)[C@@H](Cc2ccccc2)NC(=O)[C@H](CCN)NC(=O)[C@@H](NC(=O)[C@H](CCN)NC(=O)[C@@H](N)[C@@H](C)O)CCNC(=O)[C@H]([C@@H](C)O)NC(=O)[C@H](CCCCN)NC(=O)[C@H](CCCCN)NC1=O [listing 2 of 2 here]	–	–	–	IC50 (Escherichia coli [1]): 12 µM
CC(C)C[C@H]1NC(=O)[C@@H](Cc2ccccc2)NC(=O)[C@@H](CCCCN)NC(=O)[C@H](NC(=O)[C@H](CCCCN)NC(=O)[C@@H](N)[C@@H](C)O)CCNC(=O)[C@H]([C@@H](C)O)NC(=O)[C@@H](CCCCN)NC(=O)[C@H](CCCCN)NC1=O	–	–	45	–
CC(C)C[C@@H]1NC(=O)[C@@H](Cc2ccccc2)NC(=O)[C@H](CN)NC(=O)[C@@H](NC(=O)[C@H](CN)NC(=O)[C@@H](N)[C@@H](C)O)CNC(=O)[C@H]([C@@H](C)O)NC(=O)[C@H](CN)NC(=O)[C@H](CN)NC1=O	5	11	–	–
CC(C)C[C@@H]1NC(=O)[C@@H](Cc2ccccc2)NC(=O)[C@H](CCN)NC(=O)[C@H](CCN)NC(=O)[C@@H](NC(=O)[C@@H](N)[C@@H](C)O)CCNC(=O)[C@H]([C@@H](C)O)NC(=O)[C@H](CCN)NC(=O)[C@H](CCN)NC1=O [listing 1 of 2 here]	–	–	–	IC50 (Escherichia coli [1]): 8 µM
CC(C)C[C@@H]1NC(=O)[C@@H](Cc2ccccc2)NC(=O)[C@H](CCCN)NC(=O)[C@@H](NC(=O)[C@H](CCCN)NC(=O)[C@@H](N)[C@@H](C)O)CCCNC(=O)[C@H]([C@@H](C)O)NC(=O)[C@H](CCCN)NC(=O)[C@H](CCCN)NC1=O [listing 1 of 2 here]	6	2	–	–
POLYMYXIN B	–	–	100	–
CC(C)C[C@H]1NC(=O)[C@@H](Cc2ccccc2)NC(=O)[C@@H](CCCCN)NC(=O)[C@H](NC(=O)[C@H](CCCCN)NC(=O)[C@@H](N)[C@@H](C)O)CCCCNC(=O)[C@H]([C@@H](C)O)NC(=O)[C@@H](CCCCN)NC(=O)[C@H](CCCCN)NC1=O	–	–	60	–
CC(C)C[C@@H]1NC(=O)[C@@H](Cc2ccccc2)NC(=O)[C@H](CCCCN)NC(=O)[C@@H](NC(=O)[C@H](CCCCN)NC(=O)[C@@H](N)[C@@H](C)O)CCCCNC(=O)[C@H]([C@@H](C)O)NC(=O)[C@H](CCCCN)NC(=O)[C@H](CCCCN)NC1=O	3	4	–	–
CC(C)C[C@@H]1NC(=O)[C@@H](Cc2ccccc2)NC(=O)[C@H](CCCCN)NC(=O)[C@@H](NC(=O)[C@H](CCCCN)NC(=O)[C@@H](N)[C@@H](C)O)CCNC(=O)[C@H]([C@@H](C)O)NC(=O)[C@H](CCN)NC(=O)[C@H](CCN)NC1=O [listing 1 of 2 here]	–	–	–	IC50 (Escherichia coli [1]): 14 µM
CC(C)C[C@@H]1NC(=O)[C@@H](Cc2ccccc2)NC(=O)[C@H](CCN=C(N)N)NC(=O)[C@@H](NC(=O)[C@H](CCN=C(N)N)NC(=O)[C@@H](N)[C@@H](C)O)CCNC(=O)[C@H]([C@@H](C)O)NC(=O)[C@H](CCN=C(N)N)NC(=O)[C@H](CCN=C(N)N)NC1=O [listing 1 of 2 here]	–	–	–	IC50 (Escherichia coli [1]): 3.8 µM
CC(C)C[C@H]1NC(=O)[C@@H](Cc2ccccc2)NC(=O)[C@@H](CCN)NC(=O)[C@H](CCN)NC(=O)[C@@H](NC(=O)[C@@H](N)[C@@H](C)O)CCNC(=O)[C@H]([C@@H](C)O)NC(=O)[C@@H](CCN)NC(=O)[C@H](CCN)NC1=O	–	–	60	–
CC(C)C[C@H]1NC(=O)[C@@H](Cc2ccccc2)NC(=O)[C@@H](CCN)NC(=O)[C@H](NC(=O)[C@H](CCN)NC(=O)[C@@H](N)[C@@H](C)O)CCCCNC(=O)[C@H]([C@@H](C)O)NC(=O)[C@@H](CCN)NC(=O)[C@H](CCN)NC1=O	–	–	60	–
CC(C)C[C@@H]1NC(=O)[C@@H](Cc2ccccc2)NC(=O)[C@H](CCCN)NC(=O)[C@@H](NC(=O)[C@H](CCCN)NC(=O)[C@@H](N)[C@@H](C)O)CCCNC(=O)[C@H]([C@@H](C)O)NC(=O)[C@H](CCCN)NC(=O)[C@H](CCCN)NC1=O [listing 2 of 2 here]	–	–	–	IC50 (Escherichia coli [1]): 25 µM
CC(C)C[C@H]1NC(=O)[C@H](Cc2ccccc2)NC(=O)[C@@H](CCN)NC(=O)[C@H](NC(=O)[C@H](CCN)NC(=O)[C@@H](N)[C@@H](C)O)CCNC(=O)[C@H]([C@@H](C)O)NC(=O)[C@@H](CCN)NC(=O)[C@H](CCN)NC1=O	–	–	64	–

Compound	Activity (Klebsiella pneumoniae) [%]	Activity (Escherichia coli [2]) [%]	Imax (Escherichia coli [3]) [%]	other results
CC(C)C[C@H]1NC(=O)[C@@H](Cc2ccccc2)NC(=O)[C@@H](CN)NC(=O)[C@H](NC(=O)[C@H](CN)NC(=O)[C@@H](N)[C@@H](C)O)CNC(=O)[C@H]([C@@H](C)O)NC(=O)[C@@H](CN)NC(=O)[C@H](CN)NC1=O	–	–	64	–
CC(C)C[C@H]1NC(=O)[C@@H](Cc2ccccc2)NC(=O)[C@@H](CCCCN)NC(=O)[C@H](NC(=O)[C@H](CCCCN)NC(=O)[C@@H](N)[C@@H](C)O)CCNC(=O)[C@H]([C@@H](C)O)NC(=O)[C@@H](CCN)NC(=O)[C@H](CCN)NC1=O	–	–	64	–
CC(C)C[C@H]1NC(=O)[C@@H](Cc2ccccc2)NC(=O)[C@@H](CCN)NC(=O)[C@H](NC(=O)[C@H](CCN)NC(=O)[C@@H](N)[C@@H](C)O)CCNC(=O)[C@H]([C@@H](C)O)NC(=O)[C@@H](CCN)NC(=O)[C@H](CCN)NC1=O (stereo in doubt; form 2)	–	–	80	–
CC(C)C[C@@H]1NC(=O)[C@@H](Cc2ccccc2)NC(=O)[C@H](CCN)NC(=O)[C@@H](NC(=O)[C@H](CCN)NC(=O)[C@@H](N)[C@@H](C)O)CCCCNC(=O)[C@H]([C@@H](C)O)NC(=O)[C@H](CCN)NC(=O)[C@H](CCN)NC1=O	18	17	–	–
CC(C)C[C@H]1NC(=O)[C@@H](Cc2ccccc2)NC(=O)[C@@H](NC(=O)[C@H](CCN)NC(=O)[C@H](CCN)NC(=O)[C@@H](N)[C@@H](C)O)CCNC(=O)[C@H]([C@@H](C)O)NC(=O)[C@@H](CCN)NC(=O)[C@H](CCN)NC1=O	–	–	45	–
CC(C)C[C@@H]1NC(=O)[C@@H](Cc2ccccc2)NC(=O)[C@H](CCCCN)NC(=O)[C@@H](NC(=O)[C@H](CCCCN)NC(=O)[C@@H](N)[C@@H](C)O)CCNC(=O)[C@H]([C@@H](C)O)NC(=O)[C@H](CCN)NC(=O)[C@H](CCN)NC1=O [listing 2 of 2 here]	13	9	–	–
CC(C)C[C@H]1NC(=O)[C@@H](Cc2ccccc2)NC(=O)[C@@H](CCCN)NC(=O)[C@H](NC(=O)[C@H](CCCN)NC(=O)[C@@H](N)[C@@H](C)O)CCCNC(=O)[C@H]([C@@H](C)O)NC(=O)[C@@H](CCCN)NC(=O)[C@H](CCCN)NC1=O	–	–	62	–
CC(C)C[C@@H]1NC(=O)[C@@H](Cc2ccccc2)NC(=O)[C@H](CCN=C(N)N)NC(=O)[C@@H](NC(=O)[C@H](CCN=C(N)N)NC(=O)[C@@H](N)[C@@H](C)O)CCNC(=O)[C@H]([C@@H](C)O)NC(=O)[C@H](CCN=C(N)N)NC(=O)[C@H](CCN=C(N)N)NC1=O [listing 2 of 2 here]	25	25	–	–
CC(C)C[C@H]1NC(=O)[C@H](Cc2ccccc2)NC(=O)[C@@H](CCN=C(N)N)NC(=O)[C@H](NC(=O)[C@H](CCN=C(N)N)NC(=O)[C@@H](N)[C@@H](C)O)CCNC(=O)[C@H]([C@@H](C)O)NC(=O)[C@@H](CCN=C(N)N)NC(=O)[C@H](CCN=C(N)N)NC1=O	–	–	80	–
CC(C)C[C@@H]1NC(=O)[C@@H](Cc2ccccc2)NC(=O)[C@@H](NC(=O)[C@H](CCN)NC(=O)[C@H](CCN)NC(=O)[C@@H](N)[C@@H](C)O)CCNC(=O)[C@H]([C@@H](C)O)NC(=O)[C@H](CCN)NC(=O)[C@H](CCN)NC1=O	5	4	–	–
CC(C)C[C@H]1NC(=O)[C@@H](Cc2ccccc2)NC(=O)[C@@H](CCN)NC(=O)[C@H](NC(=O)[C@H](CCN)NC(=O)[C@@H](N)[C@@H](C)O)CCNC(=O)[C@H]([C@@H](C)O)NC(=O)[C@@H](CCN)NC(=O)[C@H](CCN)NC1=O (stereo in doubt; form 1)	–	–	80	–
CC(C)C[C@@H]1NC(=O)[C@@H](Cc2ccccc2)NC(=O)[C@H](CCN)NC(=O)[C@H](CCN)NC(=O)[C@@H](NC(=O)[C@@H](N)[C@@H](C)O)CCNC(=O)[C@H]([C@@H](C)O)NC(=O)[C@H](CCN)NC(=O)[C@H](CCN)NC1=O [listing 2 of 2 here]	5	7	–	–
CC(C)C[C@@H]1NC(=O)[C@@H](Cc2ccccc2)NC(=O)[C@H](CCCCN)NC(=O)[C@@H](NC(=O)[C@H](CCCCN)NC(=O)[C@@H](N)[C@@H](C)O)CCNC(=O)[C@H]([C@@H](C)O)NC(=O)[C@H](CCCCN)NC(=O)[C@H](CCCCN)NC1=O [listing 2 of 2 here]	3	5	–	–
CC(C)C[C@@H]1NC(=O)[C@@H](Cc2ccccc2)NC(=O)[C@H](CCN)NC(=O)[C@@H](NC(=O)[C@H](CCN)NC(=O)[C@@H](N)[C@@H](C)O)CCNC(=O)[C@H]([C@@H](C)O)NC(=O)[C@H](CCN)NC(=O)[C@H](CCN)NC1=O (stereo in doubt; form 2)	93	96	–	–
CC(C)C[C@H]1NC(=O)[C@@H](Cc2ccccc2)NC(=O)[C@@H](CCN)NC(=O)[C@H](NC(=O)[C@H](CCN)NC(=O)[C@@H](N)[C@@H](C)O)CCNC(=O)[C@H]([C@@H](C)O)NC(=O)[C@@H](CCCCN)NC(=O)[C@H](CCCCN)NC1=O	–	–	62	–
CC(C)C[C@@H]1NC(=O)[C@H](Cc2ccccc2)NC(=O)[C@H](CCN)NC(=O)[C@@H](NC(=O)[C@H](CCN)NC(=O)[C@@H](N)[C@@H](C)O)CCNC(=O)[C@H]([C@@H](C)O)NC(=O)[C@H](CCN)NC(=O)[C@H](CCN)NC1=O	9	5	–	–
